How the values were obtained:
[1] = test system: p110γ; conditions: read-out: IC50 p110γ; cited from earlier work
[2] = test system: p110α; conditions: read-out: IC50 p110α; cited from earlier work
[3] = test system: advanced solid tumors; assay: Tumor response by investigator, modified RECIST version 1.1; type: in vivo, human
Procedure, shortened: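 Solid-tumour patients (dose-escalation cohorts 0.1–1.2 mg/kg, expansion at 0.8 mg/kg) received a 1-h IV infusion on days 1, 8 and 15 of 28-day cycles until progression. Response was by investigator assessment using modified RECIST 1.1. PTEN loss by IHC was defined as 0% tumour cells staining, low as 1% to <5%, and positive as ≥5%.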

For `COc1c(OCCCN2CCOCC2)ccc2c1N=C(NC(=O)c1cnc(N)nc1)N1CCN=C21` [copanlisib, Copanlisib], the IC50 [1] is given as 6.4 nM, the IC50 [2] is given as 0.5 nM and the tumor reduction ([3]; 1 patient with endometrial carcinoma, 0.4 mg/kg cohort, stable disease) is given as > 25%. For the same compound, the “objective response or stable disease for >4 cycles” value ([3]; 10 patients without complete PTEN loss) was “none”, the “partial response (PR)” value ([3]; 48 patients with solid tumors, 2 patients, 1 confirmed, 1 unconfirmed) was 4% and the “complete response (CR)” value ([3]; 48 patients with solid tumors, one patient) was 2%. For the same compound, the “disease progression by clinical judgment” value ([3]; 48 patients with solid tumors, seven patients) was 15%, the “patients with stable disease ≥6 cycles” value ([3]; of the 15 patients with stable disease) was 6 patients and the “cycles until CR” value ([3]; patient with endometrial carcinoma, PIK3CA and PTEN mutations, complete PTEN loss, 0.8 mg/kg) was 10 cycles. For the same compound, the overall response rate ([3]; patients with solid tumors) was 6%, the “CR, PR, or stable disease lasting ≥6 cycles” value ([3]; solid tumors at MTD with complete PTEN loss, 3 of 7) was 43% and the “CR, PR, or stable disease” value ([3]; solid tumors at MTD without PTEN loss, seven patients) was “none”.

Reference: article PMC5035790 (Annals of Oncology, 2016)
